Assays:
[1] = target: Insulin receptor (Homo sapiens) (UniProt P06213); test: Inhibition of IR-HIS (unknown origin) at 10 uM
Method in brief: (§1)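 Dundee human kinase selectivity panel (77 kinases); test compound at 1 and 10 μM, percentage kinase inhibition recorded.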

[2] = target: RAC-alpha serine/threonine-protein kinase (Homo sapiens) (UniProt P31749); test: Inhibition of PKB alpha (unknown origin) at 10 uM; method in brief: as §1
[3] = target: MAP kinase-activated protein kinase 2 (Homo sapiens) (UniProt P49137); test: Inhibition of MAPKAP-K2 (unknown origin) at 10 uM; method in brief: as §1
[4] = target: Serine/threonine-protein kinase Chk2 (Homo sapiens) (UniProt O96017); test: Inhibition of CHK2 (unknown origin) at 10 uM; method in brief: as §1
[5] = target: Mitogen-activated protein kinase 14 (Homo sapiens) (UniProt Q16539); test: Inhibition of P38alpha MAPK (unknown origin) at 10 uM; method in brief: as §1
[6] = target: Glycogen synthase kinase-3 (Sus scrofa, UniProt B2LUN4+I6LNT8); test: Inhibition of pig GSK-3alpha/beta
Method in brief: (§2)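 Native affinity-purified porcine GSK-3 in the radiometric assay: 40 μM GS-1 peptide, 15 μM γ-33P-ATP, pH 7.5 Tris/MgCl2/EGTA/DTT/heparin/BSA buffer, 30 min at 30 °C, P81 filter binding and scintillation counting. IC50 from dose-response curves with triplicate points; top concentration 10 or 100 μM.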

Plasmodium falciparum [7] = test: Antiplasmodial activity against Plasmodium falciparum after 72 hrs by luciferase reporter gene assay; type: functional, organism-based; settings: 48 h, in the assay text read “48 hrs” for “72 hrs”
Method in brief: (§3)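 NF54:LUC P. falciparum erythrocytic stages (luciferase under hrp2 promoter) at 3% parasitemia, 25% hematocrit; compounds in RPMI-1640 with 1% DMSO, triplicate wells; untreated, DMSO-only and non-luciferase NF54 blank wells. […] Bright-Glo lysis, luminescence read.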

[8] = Inhibition of pig GSK-3 by radiometric protein kinase assay; design: species or system Sus scrofa; method in brief: as §2
[9] = target: T1, Serine/threonine-protein kinase BRSK2 (Homo sapiens) (UniProt Q8IWQ3); test: Inhibition of BRSK2 (unknown origin) at 10 uM; method in brief: as §1
T1 sequence (whole entry): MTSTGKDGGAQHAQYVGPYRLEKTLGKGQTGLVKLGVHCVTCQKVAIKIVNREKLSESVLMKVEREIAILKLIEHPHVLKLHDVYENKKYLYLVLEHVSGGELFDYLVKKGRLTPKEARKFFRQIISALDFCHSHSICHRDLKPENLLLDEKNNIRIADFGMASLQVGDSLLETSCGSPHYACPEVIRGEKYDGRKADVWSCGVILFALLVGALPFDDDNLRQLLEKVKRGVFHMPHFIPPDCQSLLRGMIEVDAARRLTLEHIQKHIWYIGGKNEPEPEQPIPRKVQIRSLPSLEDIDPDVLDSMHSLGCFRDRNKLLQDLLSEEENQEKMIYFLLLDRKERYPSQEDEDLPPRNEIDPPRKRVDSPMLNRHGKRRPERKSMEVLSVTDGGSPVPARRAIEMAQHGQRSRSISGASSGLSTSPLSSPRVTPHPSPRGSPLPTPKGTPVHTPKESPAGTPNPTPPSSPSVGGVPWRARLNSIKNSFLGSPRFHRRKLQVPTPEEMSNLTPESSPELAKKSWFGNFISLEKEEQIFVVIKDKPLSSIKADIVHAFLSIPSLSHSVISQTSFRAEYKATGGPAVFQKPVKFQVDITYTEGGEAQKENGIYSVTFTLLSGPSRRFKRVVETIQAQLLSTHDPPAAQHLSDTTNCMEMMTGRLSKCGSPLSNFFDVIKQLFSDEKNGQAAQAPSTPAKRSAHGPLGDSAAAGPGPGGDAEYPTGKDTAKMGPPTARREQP

[10] = target: Tyrosine-protein kinase BTK (Homo sapiens) (UniProt Q06187); test: Inhibition of BTK (unknown origin) at 10 uM; method in brief: as §1
[11] = target: Mitogen-activated protein kinase 11 (Homo sapiens) (UniProt Q15759); test: Inhibition of P38beta MAPK (unknown origin) at 10 uM; method in brief: as §1
[12] = target: T2, Mitogen-activated protein kinase 15 (Homo sapiens) (UniProt Q8TD08); test: Inhibition of ERK8 (unknown origin) at 10 uM; method in brief: as §1
T2 sequence (whole entry): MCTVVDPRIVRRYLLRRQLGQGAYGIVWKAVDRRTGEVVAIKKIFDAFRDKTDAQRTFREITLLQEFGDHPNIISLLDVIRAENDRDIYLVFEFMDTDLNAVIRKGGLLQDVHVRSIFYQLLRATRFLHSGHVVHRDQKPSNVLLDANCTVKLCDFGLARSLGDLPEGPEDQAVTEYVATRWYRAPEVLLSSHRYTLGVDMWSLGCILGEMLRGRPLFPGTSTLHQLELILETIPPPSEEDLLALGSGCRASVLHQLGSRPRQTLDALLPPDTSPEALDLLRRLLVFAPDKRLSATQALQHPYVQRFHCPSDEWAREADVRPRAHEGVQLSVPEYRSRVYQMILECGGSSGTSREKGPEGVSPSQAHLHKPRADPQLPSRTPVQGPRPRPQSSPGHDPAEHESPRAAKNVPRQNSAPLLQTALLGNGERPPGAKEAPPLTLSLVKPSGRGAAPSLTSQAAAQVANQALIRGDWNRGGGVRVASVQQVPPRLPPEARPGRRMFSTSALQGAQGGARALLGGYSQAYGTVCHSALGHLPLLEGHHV

[13] = Inhibition of Plasmodium falciparum recombinant GSK-3 by radiometric protein kinase assay
Method in brief: (§4)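 His6-tagged recombinant GSK-3 expressed in E. coli (TOP10/pBAD-Thio-TOPO for P. falciparum and T. gondii, arabinose-induced; BL21(DE3)-pRARE2/pET15 for C. parvum, IPTG at 15 °C), Ni-NTA purified. Assayed with 40 μM GS-1 phosphopeptide, 15 μM γ-33P-ATP in pH 7.5 Tris buffer with MgCl2, EGTA, DTT, heparin, BSA; 30 min, 30 °C; P81 paper, phosphoric acid washes, scintillation counting. DMSO controls; dose-response IC50, triplicate points.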

Plasmodium falciparum [14] = test: Antiplasmodial activity against Plasmodium falciparum at 15 uM after 72 hrs by luciferase reporter gene assay; type: functional; method in brief: as §3
[15] = Inhibition of Toxoplasma gondii recombinant His6-tagged GSK-3 expressed in Escherichia coli using GS-1 peptide as substrate after 30 mins by scintillation counting analysis in presence of gamma-33P-ATP; type: cell-free; method in brief: as §4
[16] = Inhibition of Plasmodium knowlesi recombinant His6-tagged GSK-3 expressed in Escherichia coli using GS-1 peptide as substrate after 30 mins by scintillation counting analysis in presence of gamma-33P-ATP
Method in brief: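 P. knowlesi GSK3 gene in pBAD-Thio-TOPO, expressed in E. coli TOP10 (ampicillin, 37 °C, 0.02% arabinose for 4 h), Ni-NTA purified. Radiometric assay: 40 μM GS-1 peptide in buffer A pH 7.5 (MgCl2, EGTA, DTT, heparin, BSA) with 15 μM γ-33P-ATP, 30 min at 30 °C. P81 filter binding, scintillation counting. IC50 from triplicate dose-response curves.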

[17] = target: Calcium/calmodulin-dependent protein kinase type 1 (Homo sapiens) (UniProt Q14012); test: Inhibition of CAMK1 (unknown origin) at 10 uM; method in brief: as §1
Chain of Calcium/calmodulin-dependent protein kinase type 1 (Homo sapiens) (Q14012 whole entry, looked up): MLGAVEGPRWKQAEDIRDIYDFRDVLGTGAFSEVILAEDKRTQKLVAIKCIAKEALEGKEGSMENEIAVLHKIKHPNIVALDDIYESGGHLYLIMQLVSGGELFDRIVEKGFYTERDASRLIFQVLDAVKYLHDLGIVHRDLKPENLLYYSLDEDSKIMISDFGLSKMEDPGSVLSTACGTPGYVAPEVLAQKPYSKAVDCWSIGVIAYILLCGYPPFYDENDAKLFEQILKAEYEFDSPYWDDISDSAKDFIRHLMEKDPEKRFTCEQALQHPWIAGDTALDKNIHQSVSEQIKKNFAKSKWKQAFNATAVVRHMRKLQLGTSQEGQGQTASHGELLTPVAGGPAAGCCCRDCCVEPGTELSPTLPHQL

Chain of RAC-alpha serine/threonine-protein kinase (Homo sapiens) (P31749 whole entry): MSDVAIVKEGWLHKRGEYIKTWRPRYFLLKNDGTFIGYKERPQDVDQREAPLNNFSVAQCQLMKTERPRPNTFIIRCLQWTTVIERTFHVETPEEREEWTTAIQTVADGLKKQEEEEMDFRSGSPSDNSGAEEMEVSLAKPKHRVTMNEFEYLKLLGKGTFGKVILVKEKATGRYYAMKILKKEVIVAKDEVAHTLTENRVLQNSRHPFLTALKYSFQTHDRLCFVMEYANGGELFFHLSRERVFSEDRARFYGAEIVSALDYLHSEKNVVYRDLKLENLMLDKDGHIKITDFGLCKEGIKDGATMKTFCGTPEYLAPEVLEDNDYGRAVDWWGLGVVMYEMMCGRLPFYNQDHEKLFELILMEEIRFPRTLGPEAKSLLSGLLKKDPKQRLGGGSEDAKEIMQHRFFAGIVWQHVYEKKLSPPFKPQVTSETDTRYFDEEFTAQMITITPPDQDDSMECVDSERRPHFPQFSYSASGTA
Chain of Mitogen-activated protein kinase 11 (Homo sapiens) (Q15759 whole entry): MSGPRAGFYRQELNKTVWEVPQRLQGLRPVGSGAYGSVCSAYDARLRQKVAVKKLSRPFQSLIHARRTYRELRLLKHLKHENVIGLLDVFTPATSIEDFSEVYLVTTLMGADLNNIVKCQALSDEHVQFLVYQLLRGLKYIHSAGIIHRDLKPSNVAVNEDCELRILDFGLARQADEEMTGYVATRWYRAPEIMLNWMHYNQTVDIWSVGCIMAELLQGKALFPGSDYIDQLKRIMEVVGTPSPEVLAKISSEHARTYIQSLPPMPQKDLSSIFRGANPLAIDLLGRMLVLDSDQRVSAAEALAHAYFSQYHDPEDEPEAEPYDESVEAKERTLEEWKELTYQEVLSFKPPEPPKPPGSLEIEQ
Chain of Mitogen-activated protein kinase 14 (Homo sapiens) (Q16539 whole entry): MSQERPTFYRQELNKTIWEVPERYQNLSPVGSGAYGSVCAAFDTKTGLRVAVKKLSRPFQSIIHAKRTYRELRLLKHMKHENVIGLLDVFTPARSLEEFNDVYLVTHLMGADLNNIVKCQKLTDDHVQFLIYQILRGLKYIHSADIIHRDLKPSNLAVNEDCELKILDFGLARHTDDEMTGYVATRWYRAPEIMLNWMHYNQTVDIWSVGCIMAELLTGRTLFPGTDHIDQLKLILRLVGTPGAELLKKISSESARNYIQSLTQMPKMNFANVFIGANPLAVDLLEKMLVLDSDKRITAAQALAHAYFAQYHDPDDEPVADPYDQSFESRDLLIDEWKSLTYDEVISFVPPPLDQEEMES
Chain of Insulin receptor (Homo sapiens) (P06213 28-758 limits assumed): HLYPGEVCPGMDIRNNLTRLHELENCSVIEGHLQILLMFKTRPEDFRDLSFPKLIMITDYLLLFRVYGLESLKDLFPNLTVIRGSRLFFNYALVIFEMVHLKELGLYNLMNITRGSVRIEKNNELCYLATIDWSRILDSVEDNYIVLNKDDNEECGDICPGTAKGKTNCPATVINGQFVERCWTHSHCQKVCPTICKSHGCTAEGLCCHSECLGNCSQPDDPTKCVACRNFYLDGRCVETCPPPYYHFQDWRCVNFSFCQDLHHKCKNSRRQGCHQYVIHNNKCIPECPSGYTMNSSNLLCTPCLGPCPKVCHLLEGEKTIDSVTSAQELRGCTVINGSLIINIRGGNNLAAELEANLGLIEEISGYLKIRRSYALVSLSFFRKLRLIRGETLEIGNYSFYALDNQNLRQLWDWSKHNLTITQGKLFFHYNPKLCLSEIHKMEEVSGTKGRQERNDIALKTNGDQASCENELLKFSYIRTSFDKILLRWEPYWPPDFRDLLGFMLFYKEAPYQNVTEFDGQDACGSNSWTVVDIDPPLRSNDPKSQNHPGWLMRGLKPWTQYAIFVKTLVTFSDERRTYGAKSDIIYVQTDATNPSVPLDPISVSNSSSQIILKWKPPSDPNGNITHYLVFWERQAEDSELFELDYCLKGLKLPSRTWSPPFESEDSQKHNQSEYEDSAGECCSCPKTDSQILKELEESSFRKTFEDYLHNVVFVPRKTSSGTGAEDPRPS
Chain of Insulin receptor (Homo sapiens) (P06213 763-1382 limits assumed): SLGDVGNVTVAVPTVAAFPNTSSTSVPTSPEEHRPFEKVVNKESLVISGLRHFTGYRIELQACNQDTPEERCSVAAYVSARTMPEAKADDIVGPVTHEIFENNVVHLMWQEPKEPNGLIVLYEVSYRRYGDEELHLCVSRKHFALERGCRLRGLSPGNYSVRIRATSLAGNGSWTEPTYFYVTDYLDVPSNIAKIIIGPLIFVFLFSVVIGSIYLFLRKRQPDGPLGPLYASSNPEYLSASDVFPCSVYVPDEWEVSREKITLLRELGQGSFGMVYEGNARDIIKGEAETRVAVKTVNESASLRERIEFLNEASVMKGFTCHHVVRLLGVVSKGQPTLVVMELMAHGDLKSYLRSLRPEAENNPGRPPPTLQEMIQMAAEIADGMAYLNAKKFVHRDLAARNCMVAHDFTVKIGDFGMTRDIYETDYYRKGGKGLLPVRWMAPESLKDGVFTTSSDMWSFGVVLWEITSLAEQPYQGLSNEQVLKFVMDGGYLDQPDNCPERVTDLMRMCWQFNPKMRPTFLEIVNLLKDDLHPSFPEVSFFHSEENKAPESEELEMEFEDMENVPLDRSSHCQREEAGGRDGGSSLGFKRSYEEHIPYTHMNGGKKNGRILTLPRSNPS
Chain of Serine/threonine-protein kinase Chk2 (Homo sapiens) (O96017 whole entry): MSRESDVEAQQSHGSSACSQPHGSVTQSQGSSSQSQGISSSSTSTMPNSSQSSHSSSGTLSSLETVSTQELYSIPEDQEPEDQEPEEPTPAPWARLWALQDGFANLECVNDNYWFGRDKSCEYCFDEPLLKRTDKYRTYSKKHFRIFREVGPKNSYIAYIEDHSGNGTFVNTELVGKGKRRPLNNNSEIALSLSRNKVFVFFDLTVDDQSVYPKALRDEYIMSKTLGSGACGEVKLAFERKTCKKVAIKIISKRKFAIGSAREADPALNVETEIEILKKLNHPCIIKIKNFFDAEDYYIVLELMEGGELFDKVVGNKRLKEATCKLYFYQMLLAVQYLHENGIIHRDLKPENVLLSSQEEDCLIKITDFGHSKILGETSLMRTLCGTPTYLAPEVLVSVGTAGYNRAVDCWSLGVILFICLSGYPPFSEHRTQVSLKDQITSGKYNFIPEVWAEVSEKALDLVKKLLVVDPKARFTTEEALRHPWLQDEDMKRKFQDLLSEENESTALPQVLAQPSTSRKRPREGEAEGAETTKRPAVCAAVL
Chain of MAP kinase-activated protein kinase 2 (Homo sapiens) (P49137 whole entry, looked up): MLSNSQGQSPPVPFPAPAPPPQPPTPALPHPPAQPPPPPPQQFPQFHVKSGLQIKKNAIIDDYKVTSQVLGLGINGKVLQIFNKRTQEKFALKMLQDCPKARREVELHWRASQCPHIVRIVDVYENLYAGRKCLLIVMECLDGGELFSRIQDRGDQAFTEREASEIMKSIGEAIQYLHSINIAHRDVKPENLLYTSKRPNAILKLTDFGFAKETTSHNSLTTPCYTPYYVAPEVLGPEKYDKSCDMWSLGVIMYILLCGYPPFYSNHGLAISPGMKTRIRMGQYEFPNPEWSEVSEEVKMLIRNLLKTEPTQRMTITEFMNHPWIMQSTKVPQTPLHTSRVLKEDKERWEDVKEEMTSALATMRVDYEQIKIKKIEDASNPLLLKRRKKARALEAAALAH
Chain of Tyrosine-protein kinase BTK (Homo sapiens) (Q06187 whole entry): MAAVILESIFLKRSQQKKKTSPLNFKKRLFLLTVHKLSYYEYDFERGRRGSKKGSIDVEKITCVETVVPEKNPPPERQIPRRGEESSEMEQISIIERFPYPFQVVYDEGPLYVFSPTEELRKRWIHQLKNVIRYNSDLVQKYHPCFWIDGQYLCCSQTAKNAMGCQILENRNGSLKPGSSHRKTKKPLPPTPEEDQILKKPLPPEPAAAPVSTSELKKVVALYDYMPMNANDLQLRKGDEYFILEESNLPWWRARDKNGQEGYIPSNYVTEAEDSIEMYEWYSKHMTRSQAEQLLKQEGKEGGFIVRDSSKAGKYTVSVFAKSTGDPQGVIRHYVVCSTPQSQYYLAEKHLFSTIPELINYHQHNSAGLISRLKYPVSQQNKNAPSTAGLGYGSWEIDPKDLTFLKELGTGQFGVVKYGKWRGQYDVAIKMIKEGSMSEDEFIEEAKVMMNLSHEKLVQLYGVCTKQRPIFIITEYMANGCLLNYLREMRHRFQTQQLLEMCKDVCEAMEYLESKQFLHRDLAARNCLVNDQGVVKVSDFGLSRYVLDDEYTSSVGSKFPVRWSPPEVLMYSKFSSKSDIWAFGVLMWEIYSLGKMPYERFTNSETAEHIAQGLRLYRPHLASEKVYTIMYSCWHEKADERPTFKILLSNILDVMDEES

N#Cc1c(N)nc2sc(C(=O)c3cccc(Cl)c3)c(N)c2c1-c1ccccc1Cl
inhibition [1]: > 50% | inhibition [2]: > 80% | inhibition [3]: > 50% | inhibition [4]: > 50% | inhibition [5]: > 50% | IC50 [6]: > 10 µM | EC50 (Plasmodium falciparum [7]): 5.5 µM | IC50 [8]: > 10 µM | inhibition [9]: > 50% | inhibition [10]: > 50% | inhibition [11]: > 50% | inhibition [12]: > 50% | IC50 [13]: 0.48 µM | inhibition at 15 µM (Plasmodium falciparum [14]): 100% | IC50 [15]: > 100 µM | IC50 [16]: 2.45 µM | inhibition [17]: > 50%

From ChEMBL document CHEMBL2311539, “3,6-Diamino-4-(2-halophenyl)-2-benzoylthieno[2,3-b]pyridine-5-carbonitriles are selective inhibitors of Plasmodium falciparum glycogen synthase kinase-3” (J Med Chem, 2013)
